Test [1] deals with Ribosomal protein S6 kinase alpha-3 (Homo sapiens) (UniProt P51812). As to the kind of experiment: Binding affinity to human RPS6KA3 kinase domain 1 at 500 nM by cell-based competition binding assay relative to control in presence of DTT.
Test [2] concerns the target Tyrosine-protein kinase JAK2 (Homo sapiens) (UniProt O60674). Nature of the test: Binding affinity to human JAK2 kinase domain 2 at 500 nM by cell-based competition binding assay relative to control in presence of DTT. In a few lines: (§1)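 Competition binding screen (Ambit) across a panel of 90 kinases, scoring test ligand displacement of each kinase's binding relative to control. The screen ran under reducing conditions with 7.5 mM DTT.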

Test [3] deals with RAC-alpha serine/threonine-protein kinase (Homo sapiens) (UniProt P31749). Nature of the test: Binding affinity to human AKT1 at 200 nM by cell-based competition binding assay relative to control in presence of DTT. The method, boiled down: (§2)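 Kinase binding profiling ran on a commercial (Ambit) competitive binding screen against a panel of 90 kinases. The screen used reducing conditions with 7.5 mM DTT. To withstand the DTT, the bivalent ligand was tested as its amide isostere, with the disulfide replaced. A staurosporine derivative carrying a 3 β-alanine linker was run as the reference compound.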

For test [4], the target named is Receptor tyrosine-protein kinase erbB-2 (Homo sapiens) (UniProt P04626). As to the kind of experiment: Binding affinity to human ERBB2 at 200 nM by cell-based competition binding assay relative to control in presence of DTT. The method, boiled down:
(§3)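 Commercial (Ambit) competitive kinase-binding panel of 90 kinases measured the binding profile. Run under reducing conditions of 7.5 mM DTT. Binding is expressed relative to control.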

For test [5], the target named is Serine/threonine-protein kinase pim-2 (Homo sapiens) (UniProt Q9P1W9). As to the kind of experiment: Binding affinity to human PIM2 at 200 nM by cell-based competition binding assay relative to control in presence of DTT.
Serine/threonine-protein kinase pim-2 (Homo sapiens), sequence (Q9P1W9 whole entry, looked up): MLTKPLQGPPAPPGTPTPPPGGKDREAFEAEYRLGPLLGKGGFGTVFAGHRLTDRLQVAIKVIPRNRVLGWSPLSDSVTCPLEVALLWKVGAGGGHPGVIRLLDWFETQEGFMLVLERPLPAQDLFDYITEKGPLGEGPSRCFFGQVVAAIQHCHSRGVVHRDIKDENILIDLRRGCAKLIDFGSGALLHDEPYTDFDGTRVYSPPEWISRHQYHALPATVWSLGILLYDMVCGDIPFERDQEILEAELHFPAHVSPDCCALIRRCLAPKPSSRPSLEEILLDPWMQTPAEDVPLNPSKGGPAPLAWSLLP
Test [6] deals with Mast/stem cell growth factor receptor Kit (Homo sapiens), P10721 [V559D,T670I]. As to the kind of experiment: Binding affinity to human KIT V559D,T670I mutant at 200 nM by cell-based competition binding assay relative to control in presence of DTT. The method, boiled down:
as §1

In test [7] the target is Mitogen-activated protein kinase 8 (Homo sapiens) (UniProt P45983). As to the kind of experiment: Binding affinity to human JNK1 at 200 nM by cell-based competition binding assay relative to control in presence of DTT. In a few lines: as §1
Test [8] has as its target cAMP-dependent protein kinase catalytic subunit alpha (Homo sapiens) (UniProt P17612). Nature of the test: Binding affinity to human PKACalpha at 200 nM by cell-based competition binding assay relative to control in presence of DTT.
Test [9] addresses Serine/threonine-protein kinase B-raf (Homo sapiens) (UniProt P15056). Nature of the test: Binding affinity to human BRAF at 200 nM by cell-based competition binding assay relative to control in presence of DTT. In a few lines:
as §2

The target in test [10] is Proto-oncogene tyrosine-protein kinase Src (Homo sapiens) (UniProt P12931). As to the kind of experiment: Binding affinity to human SRC at 50 nM by cell-based competition binding assay relative to control in presence of DTT.
Proto-oncogene tyrosine-protein kinase Src (Homo sapiens), sequence (P12931 2-536 limits assumed): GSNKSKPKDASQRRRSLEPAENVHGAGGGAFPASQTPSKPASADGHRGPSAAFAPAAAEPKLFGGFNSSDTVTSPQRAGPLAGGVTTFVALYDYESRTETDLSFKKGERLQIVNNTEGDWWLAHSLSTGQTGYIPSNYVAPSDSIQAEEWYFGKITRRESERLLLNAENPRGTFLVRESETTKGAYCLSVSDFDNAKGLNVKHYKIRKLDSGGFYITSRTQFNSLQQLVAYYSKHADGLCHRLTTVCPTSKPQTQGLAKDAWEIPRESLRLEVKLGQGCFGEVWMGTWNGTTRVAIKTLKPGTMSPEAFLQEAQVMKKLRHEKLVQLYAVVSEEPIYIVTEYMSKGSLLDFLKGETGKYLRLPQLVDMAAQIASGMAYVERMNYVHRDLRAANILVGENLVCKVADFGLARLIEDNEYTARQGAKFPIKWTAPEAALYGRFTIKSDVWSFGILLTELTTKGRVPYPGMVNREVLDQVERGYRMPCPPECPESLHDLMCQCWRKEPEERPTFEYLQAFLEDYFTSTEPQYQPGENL
For test [11], the target named is Cyclin-dependent kinase 3 (Homo sapiens) (UniProt Q00526). As to the kind of experiment: Binding affinity to human CDK3 at 50 nM by cell-based competition binding assay relative to control in presence of DTT. The method, boiled down:
as §2

The target in test [12] is T1, Serine/threonine-protein kinase PLK4 (Homo sapiens) (UniProt O00444).
T1 sequence (whole entry): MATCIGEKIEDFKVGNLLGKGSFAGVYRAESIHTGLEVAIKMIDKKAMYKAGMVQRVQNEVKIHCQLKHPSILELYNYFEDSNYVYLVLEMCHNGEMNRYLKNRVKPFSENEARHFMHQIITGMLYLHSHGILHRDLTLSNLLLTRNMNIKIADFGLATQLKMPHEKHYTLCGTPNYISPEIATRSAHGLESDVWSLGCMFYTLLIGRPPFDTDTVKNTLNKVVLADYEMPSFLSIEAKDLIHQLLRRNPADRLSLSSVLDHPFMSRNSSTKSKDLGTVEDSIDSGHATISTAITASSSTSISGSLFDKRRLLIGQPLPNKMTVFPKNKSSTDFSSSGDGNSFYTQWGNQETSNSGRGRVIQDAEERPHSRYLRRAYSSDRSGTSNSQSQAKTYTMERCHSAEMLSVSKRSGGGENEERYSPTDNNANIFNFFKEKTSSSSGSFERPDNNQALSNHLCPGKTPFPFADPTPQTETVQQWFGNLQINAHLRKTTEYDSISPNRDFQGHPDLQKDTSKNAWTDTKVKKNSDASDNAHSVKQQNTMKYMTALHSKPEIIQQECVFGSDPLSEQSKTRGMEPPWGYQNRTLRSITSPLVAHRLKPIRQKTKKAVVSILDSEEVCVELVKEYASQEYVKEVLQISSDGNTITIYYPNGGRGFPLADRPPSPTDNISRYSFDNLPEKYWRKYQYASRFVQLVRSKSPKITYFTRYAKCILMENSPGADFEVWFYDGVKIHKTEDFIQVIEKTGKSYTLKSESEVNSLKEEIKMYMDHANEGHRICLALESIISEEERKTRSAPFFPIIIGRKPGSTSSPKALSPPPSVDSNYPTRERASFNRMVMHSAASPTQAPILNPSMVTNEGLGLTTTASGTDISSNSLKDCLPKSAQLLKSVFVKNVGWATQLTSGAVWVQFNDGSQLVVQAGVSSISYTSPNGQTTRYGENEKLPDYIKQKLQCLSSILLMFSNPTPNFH
Nature of the test: Binding affinity to human PLK4 at 50 nM by cell-based competition binding assay relative to control in presence of DTT.

Test [13] deals with Fibroblast growth factor receptor 2 (Homo sapiens) (UniProt P21802). As to the kind of experiment: Binding affinity to human FGFR2 at 50 nM by cell-based competition binding assay relative to control in presence of DTT. In a few lines:
as §3

In test [14] the target is Proto-oncogene tyrosine-protein kinase receptor Ret (Homo sapiens) (UniProt P07949). As to the kind of experiment: Binding affinity to human RET at 50 nM by cell-based competition binding assay relative to control in presence of DTT.
Proto-oncogene tyrosine-protein kinase receptor Ret (Homo sapiens), sequence (P07949 whole entry): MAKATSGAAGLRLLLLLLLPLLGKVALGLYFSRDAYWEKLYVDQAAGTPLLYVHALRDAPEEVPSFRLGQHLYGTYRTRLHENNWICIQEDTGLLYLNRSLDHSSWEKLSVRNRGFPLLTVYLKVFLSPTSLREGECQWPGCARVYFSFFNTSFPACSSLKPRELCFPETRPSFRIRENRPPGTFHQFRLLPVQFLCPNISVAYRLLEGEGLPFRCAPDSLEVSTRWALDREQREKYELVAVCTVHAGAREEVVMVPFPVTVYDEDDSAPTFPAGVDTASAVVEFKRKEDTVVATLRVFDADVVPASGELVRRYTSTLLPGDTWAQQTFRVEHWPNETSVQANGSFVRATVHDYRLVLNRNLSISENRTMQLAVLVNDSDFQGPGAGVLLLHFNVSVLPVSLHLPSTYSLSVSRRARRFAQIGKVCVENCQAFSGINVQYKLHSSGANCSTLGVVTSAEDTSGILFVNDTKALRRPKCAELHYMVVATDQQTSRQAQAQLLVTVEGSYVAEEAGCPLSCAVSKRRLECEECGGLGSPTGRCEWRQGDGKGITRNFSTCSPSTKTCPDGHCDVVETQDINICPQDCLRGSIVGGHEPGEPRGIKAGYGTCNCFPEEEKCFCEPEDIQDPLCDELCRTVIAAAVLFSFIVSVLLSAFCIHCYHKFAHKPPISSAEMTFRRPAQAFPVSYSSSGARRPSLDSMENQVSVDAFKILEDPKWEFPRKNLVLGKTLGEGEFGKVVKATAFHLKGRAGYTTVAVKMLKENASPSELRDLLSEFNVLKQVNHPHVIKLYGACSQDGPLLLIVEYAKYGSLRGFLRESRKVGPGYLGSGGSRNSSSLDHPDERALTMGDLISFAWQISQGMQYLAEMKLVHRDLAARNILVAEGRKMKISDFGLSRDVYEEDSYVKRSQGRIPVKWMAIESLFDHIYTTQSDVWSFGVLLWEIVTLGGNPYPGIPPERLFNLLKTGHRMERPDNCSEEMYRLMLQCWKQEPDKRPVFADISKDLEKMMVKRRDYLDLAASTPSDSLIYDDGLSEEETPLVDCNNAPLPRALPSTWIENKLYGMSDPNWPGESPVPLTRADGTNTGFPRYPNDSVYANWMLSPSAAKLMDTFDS

*1 amine or outer side, *2 acyl side, *3 side chain or, on linkers, in order; H or OH if unused. Where a SMILES comes first, the peptide text is derived from it. Bridges are numbered along the chain shown (N, C = ends). [ ]: non-standard residue; d: D form. The star is where a group is joined. Staurosporine = CO[C@@H]1[C@H](N(C)*)C[C@H]2O[C@]1(C)n1c3ccccc3c3c4c(c5c6ccccc6n2c5c31)C(=O)NC4; Suc = O=C(CCC(=O)[*:2])[*:1]; Dap = NC[C@H](N)C(=O)O; βAla = NCCC(=O)O

Mast/stem cell growth factor receptor Kit (Homo sapiens), P10721 [V559D,T670I], sequence (P10721 whole entry V559D/T670I): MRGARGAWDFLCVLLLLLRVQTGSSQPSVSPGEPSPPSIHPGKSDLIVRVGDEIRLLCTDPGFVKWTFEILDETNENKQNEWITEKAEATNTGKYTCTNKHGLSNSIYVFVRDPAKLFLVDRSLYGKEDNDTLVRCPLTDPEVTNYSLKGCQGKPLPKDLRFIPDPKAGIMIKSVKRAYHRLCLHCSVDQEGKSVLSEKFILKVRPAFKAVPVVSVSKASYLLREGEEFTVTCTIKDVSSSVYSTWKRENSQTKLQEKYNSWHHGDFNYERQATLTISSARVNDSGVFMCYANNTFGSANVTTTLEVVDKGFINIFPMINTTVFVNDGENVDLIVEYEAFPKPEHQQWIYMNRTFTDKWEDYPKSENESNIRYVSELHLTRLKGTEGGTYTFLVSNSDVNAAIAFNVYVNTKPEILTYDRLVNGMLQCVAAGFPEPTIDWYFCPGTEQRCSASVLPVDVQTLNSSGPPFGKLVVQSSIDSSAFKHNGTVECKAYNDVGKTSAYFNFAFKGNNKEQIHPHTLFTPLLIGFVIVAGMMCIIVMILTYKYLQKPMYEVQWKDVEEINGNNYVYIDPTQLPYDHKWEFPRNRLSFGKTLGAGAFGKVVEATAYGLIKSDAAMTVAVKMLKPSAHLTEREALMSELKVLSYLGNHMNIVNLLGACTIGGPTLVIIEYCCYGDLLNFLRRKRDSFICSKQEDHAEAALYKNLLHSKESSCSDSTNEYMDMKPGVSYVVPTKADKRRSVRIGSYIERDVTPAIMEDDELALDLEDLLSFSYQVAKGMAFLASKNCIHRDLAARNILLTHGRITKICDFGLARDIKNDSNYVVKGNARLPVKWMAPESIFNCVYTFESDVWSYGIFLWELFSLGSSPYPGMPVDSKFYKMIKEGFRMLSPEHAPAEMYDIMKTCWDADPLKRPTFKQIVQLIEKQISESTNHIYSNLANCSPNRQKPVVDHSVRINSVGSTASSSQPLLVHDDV
Fibroblast growth factor receptor 2 (Homo sapiens), sequence (P21802 22-821 limits assumed): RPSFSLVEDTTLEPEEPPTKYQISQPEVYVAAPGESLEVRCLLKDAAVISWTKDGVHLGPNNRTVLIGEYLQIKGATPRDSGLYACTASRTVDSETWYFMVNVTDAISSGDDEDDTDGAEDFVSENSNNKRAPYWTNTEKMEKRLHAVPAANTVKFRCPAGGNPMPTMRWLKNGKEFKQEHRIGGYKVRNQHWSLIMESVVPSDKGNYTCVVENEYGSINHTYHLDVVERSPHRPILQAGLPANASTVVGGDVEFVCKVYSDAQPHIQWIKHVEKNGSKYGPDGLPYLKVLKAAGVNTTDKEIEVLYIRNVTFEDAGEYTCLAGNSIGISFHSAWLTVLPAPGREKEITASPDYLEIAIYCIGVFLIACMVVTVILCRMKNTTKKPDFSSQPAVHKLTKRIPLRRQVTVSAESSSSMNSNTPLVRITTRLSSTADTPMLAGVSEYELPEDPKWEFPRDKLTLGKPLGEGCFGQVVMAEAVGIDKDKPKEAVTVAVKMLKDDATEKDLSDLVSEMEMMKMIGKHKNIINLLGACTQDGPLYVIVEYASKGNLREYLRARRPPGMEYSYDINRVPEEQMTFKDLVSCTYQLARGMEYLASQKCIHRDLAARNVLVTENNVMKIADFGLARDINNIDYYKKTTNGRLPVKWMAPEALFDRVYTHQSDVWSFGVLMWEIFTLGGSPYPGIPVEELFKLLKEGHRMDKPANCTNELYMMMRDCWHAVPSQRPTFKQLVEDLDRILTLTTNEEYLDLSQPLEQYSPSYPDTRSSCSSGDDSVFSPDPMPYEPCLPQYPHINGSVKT
Cyclin-dependent kinase 3 (Homo sapiens), sequence (Q00526 whole entry, looked up): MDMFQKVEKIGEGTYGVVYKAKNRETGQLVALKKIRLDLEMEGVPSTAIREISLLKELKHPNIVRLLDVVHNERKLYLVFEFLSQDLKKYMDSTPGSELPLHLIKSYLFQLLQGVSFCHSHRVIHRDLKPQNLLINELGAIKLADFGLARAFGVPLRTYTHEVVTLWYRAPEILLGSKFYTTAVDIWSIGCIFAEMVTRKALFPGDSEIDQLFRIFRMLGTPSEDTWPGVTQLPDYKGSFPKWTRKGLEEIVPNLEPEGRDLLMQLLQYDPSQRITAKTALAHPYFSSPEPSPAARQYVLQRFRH
Ribosomal protein S6 kinase alpha-3 (Homo sapiens), sequence (P51812 whole entry, the tested form may be a part): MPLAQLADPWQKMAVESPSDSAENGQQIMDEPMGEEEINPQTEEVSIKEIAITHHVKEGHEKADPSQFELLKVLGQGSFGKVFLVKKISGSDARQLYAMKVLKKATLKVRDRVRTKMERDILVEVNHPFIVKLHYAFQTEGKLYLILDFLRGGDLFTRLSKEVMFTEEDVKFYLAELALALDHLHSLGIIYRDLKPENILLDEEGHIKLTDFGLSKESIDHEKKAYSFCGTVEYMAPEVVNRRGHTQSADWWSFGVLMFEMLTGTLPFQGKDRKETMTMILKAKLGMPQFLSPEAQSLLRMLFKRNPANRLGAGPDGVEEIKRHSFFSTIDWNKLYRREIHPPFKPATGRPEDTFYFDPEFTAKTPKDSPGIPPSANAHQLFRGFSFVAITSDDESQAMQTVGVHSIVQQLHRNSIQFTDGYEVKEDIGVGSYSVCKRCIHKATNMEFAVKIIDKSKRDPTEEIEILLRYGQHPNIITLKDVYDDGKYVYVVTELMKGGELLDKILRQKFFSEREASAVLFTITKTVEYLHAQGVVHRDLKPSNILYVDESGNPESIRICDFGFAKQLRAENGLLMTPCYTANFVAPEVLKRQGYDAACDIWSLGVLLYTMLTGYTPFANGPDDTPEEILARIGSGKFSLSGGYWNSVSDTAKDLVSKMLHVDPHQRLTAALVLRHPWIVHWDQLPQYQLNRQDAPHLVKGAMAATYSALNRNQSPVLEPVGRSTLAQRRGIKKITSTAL

Take `CO[C@@H]1[C@H](N(C)C(=O)CCC(=O)NCCC(=O)NCCC(=O)NCCC(N)=O)C[C@H]2O[C@]1(C)n1c3ccccc3c3c4c(c5c6ccccc6n2c5c31)C(=O)NC4`: the Activity in test [1] is 44%; in test [2] it was 2.4%.
Consider `CO[C@@H]1[C@H](N(C)C(=O)CCC(=O)NCCC(=O)NCCC(=O)NCCC(=O)NCCC(=O)NCCC(=O)NCCC(=O)NCCC(=O)N[C@H]2CSSC[C@@H](C(=O)NCC(N)=O)NC(=O)CNC(=O)[C@H](Cc3ccccc3)NC(=O)[C@H](C(C)C)NC(=O)[C@H](CCCNC(=N)N)NC(=O)[C@H](Cc3ccccc3)NC(=O)[C@H](C(C)C)NC2=O)C[C@H]2O[C@]1(C)n1c3ccccc3c3c4c(c5c6ccccc6n2c5c31)C(=O)NC4` ({Staurosporine-Suc-βAla-βAla-βAla-βAla-βAla-βAla-βAla}-CVFRVFGCG-NH2; disulfide 1-8), for which the Activity in [3] was 100%; in test [4] it was 100%; in test [5], 100%; in [6], 4.1%; in [7] it was 83%; in test [8], 19%. The Activity in test [9] was 100%.
Regarding `CO[C@@H]1[C@H](N(C)C(=O)CCC(=O)NCCC(=O)NCCC(=O)NCCC(=O)NCCC(=O)NCCC(=O)NCCC(=O)NCCC(=O)N[C@H]2CNC(=O)C[C@@H](C(N)=O)NC(=O)CNC(=O)[C@H](Cc3ccccc3)NC(=O)[C@H](C(C)C)NC(=O)[C@H](CCCNC(=N)N)NC(=O)[C@H](Cc3ccccc3)NC(=O)[C@H](C(C)C)NC2=O)C[C@H]2O[C@]1(C)n1c3ccccc3c3c4c(c5c6ccccc6n2c5c31)C(=O)NC4` ({Staurosporine-Suc-βAla-βAla-βAla-βAla-βAla-βAla-βAla}-[Dap]VFRVFGD-NH2; lactam 1-8), the Activity in [10] was 100%; in test [11], 100%; in test [12], 5.7%; in [13] it was 86%; in test [14], 94%.

For the origin of these results see ChEMBL document CHEMBL1152541, “Staurosporine tethered peptide ligands that target cAMP-dependent protein kinase (PKA): optimization and selectivity profiling” (Bioorg Med Chem, 2009).
